One data set relates to Escherichia coli. The experiment in a line: Antimicrobial activity against Escherichia coli by standard disk assay. It counts as functional, organism-based.
Data set [1] in a line: Cytotoxicity against CHOK1 cells. It counts as cell-based, Cricetulus griseus. The note with it: chinese hamster, CHO-K1 cells; read-out: ED50 (the source's name). The method in brief: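 CHO-K1 cell growth inhibition, reported as ED50 in µg/ml.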
Data set [2] concerns Proteus vulgaris. The experiment in a line: Antimicrobial activity against Proteus vulgaris by standard disk assay. It counts as functional, organism-based. The method in brief:
(§1)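 Tested at one concentration only, 1.9 mg/ml.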

In data set [3] the test system is Staphylococcus aureus. Kind of data set: Antimicrobial activity against Staphylococcus aureus by standard disk assay. It counts as functional, organism-based. The method in brief:
as §1

Another data set deals with Hafnia alvei. The experiment in a line: Antimicrobial activity against Hafnia alvei by standard disk assay. It counts as functional, organism-based.
Data set [4] relates to Klebsiella pneumoniae. Kind of data set: Antimicrobial activity against Klebsiella pneumoniae by standard disk assay. It counts as functional, organism-based. A digest of the protocol:
as §1

Data set [5] concerns Proteus vulgaris. The experiment in a line: Antimicrobial activity against Proteus vulgaris at 1.9 mg/ml by standard disk assay. It counts as functional, organism-based. A digest of the protocol:
as §1

In data set [6] the test system is Staphylococcus aureus. Kind of data set: Antimicrobial activity against Staphylococcus aureus at 1.9 mg/ml by standard disk assay. It counts as functional, organism-based. A digest of the protocol:
as §1

Data set [7] concerns Klebsiella pneumoniae. The experiment in a line: Antimicrobial activity against Klebsiella pneumoniae at 1.9 mg/ml by standard disk assay. It counts as functional, organism-based. The method in brief: as §1

Values after ≈ are worked out from the molar mass of the structure shown. Active and inactive are the calls of the source. The rule behind the calls is not given here.

As to `CC1=CCC[C@H](C)[C@@]1(C)CC/C(C)=C/CC/C(=C/CS(=O)(=O)CCNC(=N)N)CO`, the outcome in the data set with Escherichia coli, with Proteus vulgaris [2], in the data set with Staphylococcus aureus [3], in the data set with Hafnia alvei and in the data set on Klebsiella pneumoniae [4] was Active. The CC50 in [1] amounted to 2.21 µg/mL (≈ 5.03 µM).

As to `CC1=CCC[C@H](C)[C@@]1(C)CC/C(C)=C/CC/C(C)=C/CS(=O)(=O)CCNC(=N)N`, the CC50 in data set [1] came out at 5.7 µg/mL (≈ 13.5 µM). Besides, the outcome in the data set on Proteus vulgaris [5], in the data set on Staphylococcus aureus [6] and in the data set with Klebsiella pneumoniae [7] was Active.

The values above are taken from ChEMBL document CHEMBL1159018, “(-)-agelasidine C and (-)-agelasidine D, two new hypotaurocyamine diterpenoids from the Caribbean sea sponge Agelas clathrodes” (J Nat Prod, 1992).
